Assay outcomes (PubChem)
Shown are actives, neighbours in structure and some others; about 3% of the full set was active somewhere.
SENP7 block: blocks the human protease SENP7; recombinant SENP7, Z-RLRGG-aminoluciferin luminescence, 40 min; 1.5% of 330,000 active; inhibition, % at 5 µM;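 active = inhibition above about 50% at the single test dose, limit read from the data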
Apaf1 inhib: human Apaf-1 inhibition; reconstituted apoptosome caspase-3 activity, DEVD-Rh110 fluorescence; 0.71% of 330,000 active; inhibition, % at 20 µM; AID 489030; O14727; active = inhibition of at least 40% at 20 µM
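Assay system: Apoptosome proteins | Medium: pH 7.5 Hepes buffer with CHAPS, BSA, DTT | Also added: Cytochrome c and DEVD-Rh110 substrate | Times: 30 min plus 50 min, RT | Detection: Rhodamine 110 fluorescence at Ex 480/Em 540 nm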
UBC13 polyUb: blocks human UBC13 polyubiquitin chain formation; TR-FRET; inhibition, % at 20 µM; 0.47% of 330,000 active; AID 485273; in the data active = inhibition above about 45%, passing the limit was not always enough
SENP8 block-1: blocks the human protease SENP8; 1.2% of 330,000 active; AID 2540; inhibition, % at 10 µM; purified SENP8, Z-RLRGG-aminoluciferin cleavage, luminescence; in the data active = inhibition above about 50%
Target sequence (Q96LD8 whole entry, looked up): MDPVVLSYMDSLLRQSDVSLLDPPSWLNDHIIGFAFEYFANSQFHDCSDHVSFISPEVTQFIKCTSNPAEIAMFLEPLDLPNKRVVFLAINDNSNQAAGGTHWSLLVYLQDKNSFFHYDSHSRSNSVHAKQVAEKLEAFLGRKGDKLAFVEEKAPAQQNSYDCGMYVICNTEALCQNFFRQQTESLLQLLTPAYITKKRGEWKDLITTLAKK
SENP6 inh: SENP6 protease inhibition; Q9GZR1; Recombinant SENP6 catalytic domain, aminoluciferin luminescence; inhibition, % at 10 µM; 1.8% of 330,000 active; AID 2599;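 active = inhibition above about 50% at the single tested dose, limit read from the data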
Target sequence (Q9GZR1 628-1112 limits assumed): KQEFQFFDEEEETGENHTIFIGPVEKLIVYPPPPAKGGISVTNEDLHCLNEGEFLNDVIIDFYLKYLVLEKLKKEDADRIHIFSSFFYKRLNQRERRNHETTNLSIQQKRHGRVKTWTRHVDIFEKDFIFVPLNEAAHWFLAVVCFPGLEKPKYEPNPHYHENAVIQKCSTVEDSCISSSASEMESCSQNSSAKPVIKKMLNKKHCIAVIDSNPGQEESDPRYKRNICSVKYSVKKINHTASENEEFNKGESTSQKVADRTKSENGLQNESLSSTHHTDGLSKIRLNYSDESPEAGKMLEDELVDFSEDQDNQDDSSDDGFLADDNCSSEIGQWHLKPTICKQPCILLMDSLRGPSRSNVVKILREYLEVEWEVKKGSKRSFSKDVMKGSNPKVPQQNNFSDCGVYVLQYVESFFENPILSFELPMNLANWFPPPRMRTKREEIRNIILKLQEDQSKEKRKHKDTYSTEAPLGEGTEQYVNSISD
SENP8 block-2: SENP8 (human) protease inhibition; Q96LD8; inhibition, % at 20 µM; AID 602440; 0.64% of 360,000 active; recombinant SENP8, Nedd8 substrate fluorescence; in the data active = inhibition mostly above about 40%, no sharp cut-off; inactive = mostly below about 27%
SENP8 conf: confirmation of human SENP8 protease inhibitors | shares compounds with SENP7 block | Recombinant SENP8, Z-RLRGG-aminoluciferin luminescence, 60 min | inhibition, % at 12.5 µM | 40% of 6,200 active | AID 488912;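 active = mean inhibition across replicates above about 50%, limit read from the data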
SENP6 conf: human SENP6 inhibition, confirmed | AID 488915 | recombinant SENP6, Z-RLRGG-aminoluciferin luminescence | shares compounds with SENP7 block | 58% of 6,200 active | inhibition, % at 12.5 µM
SENP7 conf: confirmation of human SENP7 protease inhibitors. shares compounds with SENP7 block. recombinant SENP7, Z-RLRGG-aminoluciferin luminescence, 40 min. inhibition, % at 12.5 µM. 69% of 6,200 active. AID 488917
Casp3 SENP sel: caspase-3 inhibition (SENP selectivity assay). shares compounds with SENP7 block. purified caspase-3, Z-DEVD-aminoluciferin luminescence, 60 min. inhibition, % at 12.5 µM. 60% of 6,200 active. AID 488918;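 active = mean inhibition above about 50%, limit read from the data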
SENP luc ctr: luminescence interference (SENP counter-screen). shares compounds with SENP7 block. Pre-incubated SENP8/Z-RLRGG-aminoluciferin, luciferase luminescence interference. inhibition, % at 12.5 µM. 39% of 6,200 active. AID 488919;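 active = mean inhibition above about 50% when retested at one dose, limit read from the data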
Large screens that a line does not name were inactive (follow-up assays come after a bar, where shown).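 The calls were made as follows, unless noted: active = mean inhibition above about 50% in the one-dose retest (limit read from the data); inactive = the rest.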

COc1ccccc1C(=O)Nc1nsc(-c2ccccc2)n1	SENP7 block 53, SENP6 inh 61 | SENP8 conf 54 | SENP6 conf 52 | SENP7 conf 75 | Casp3 SENP sel 66 | SENP luc ctr 59
Clc1cccc(-c2ccc(-c3nc4ccccn4c3NCc3ccccc3)cc2)c1	SENP7 block 53, SENP8 block-1 65 | SENP8 conf inactive | SENP6 conf inactive | SENP7 conf 71 | Casp3 SENP sel inactive | SENP luc ctr inactive
CCOC(=O)c1ccc(NC(=O)c2ccc(CN3CCc4ccccc4C3)cc2)cc1	none
CCOC(=O)C1(C)CCCN(C(=O)c2cc(C)oc2C)C1 (stereo not given)	none (no result: SENP7 block, Apaf1 inhib, UBC13 polyUb, SENP8 block-1, SENP6 inh)
C[C@@H]1CN([C@H](C)CO)C(=O)Cc2cc(NS(=O)(=O)c3ccc(F)cc3)ccc2O[C@H]1CN(C)Cc1ccc(C(=O)O)cc1	none
Oc1c(C=Nc2ccccc2)sc(=S)n1Cc1ccccc1	none
CCN(C(=S)Nc1cccnc1)c1ccccc1	none
CSc1ccccc1NC(=O)Nc1ccc(Cl)cc1	SENP7 block 96, SENP8 block-1 92 | SENP8 conf inactive | SENP6 conf 96 | SENP7 conf 101 | Casp3 SENP sel 85 | SENP luc ctr 63
COc1ccc2nc(NC(=O)Nc3ccccc3)sc2c1	SENP7 block 85, SENP6 inh 68 | SENP8 conf inactive | SENP6 conf inactive | SENP7 conf 91 | Casp3 SENP sel 52 | SENP luc ctr inactive
N#CC(=C1CCCC1)c1nc(-c2ccccc2)cs1	SENP7 block 65, SENP8 block-1 65, SENP6 inh 77 | SENP8 conf inactive | SENP6 conf 64 | SENP7 conf 88 | Casp3 SENP sel 54 | SENP luc ctr inactive
O=C(O)CCc1ccc(-c2ccc(Cl)cc2)o1	SENP6 inh 73 | SENP8 conf 68 | SENP6 conf 61 | SENP7 conf 88 | Casp3 SENP sel 66 | SENP luc ctr 81
CCc1nc2ccc(C(=O)NCCCn3ccnc3)cn2c1N(C)C(=O)c1cccc(OC)c1	none (no result: SENP7 block, Apaf1 inhib, UBC13 polyUb, SENP8 block-1, SENP6 inh)
c1ccc(-c2nnc(-c3ccccc3)o2)cc1	SENP7 block 92, SENP8 block-1 79, SENP6 inh 87 | SENP8 conf 72 | SENP6 conf 82 | SENP7 conf 96 | Casp3 SENP sel 88 | SENP luc ctr 66
COc1ccc(C(=O)Nc2nnc(-c3cccs3)s2)cc1	SENP7 block 55.9 | SENP8 conf inactive | SENP6 conf inactive | SENP7 conf inactive | Casp3 SENP sel inactive | SENP luc ctr inactive
CCOC(=O)C1CCN(Cc2cnc(Oc3ccc(C(C)(C)C)cc3)s2)CC1	SENP7 block 102 | SENP8 conf inactive | SENP6 conf inactive | SENP7 conf inactive | Casp3 SENP sel inactive | SENP luc ctr inactive
O=C(/C=C\Nc1ccc2c(c1)OCO2)c1cccs1	SENP8 block-1 94 | SENP8 conf inactive | SENP6 conf 100 | SENP7 conf 104 | Casp3 SENP sel 98 | SENP luc ctr inactive
O=C(c1ccoc1)N1CCN(c2cc(-c3cccnc3)nc3cc(-c4cccc(Cl)c4)nn23)CC1	none (no result: SENP7 block, Apaf1 inhib, UBC13 polyUb, SENP8 block-1, SENP6 inh)
CC1(C(=O)NS(C)(=O)=O)CCN1C(=O)C/C=C/c1ccccc1 (stereo not given)	none (no result: SENP7 block, Apaf1 inhib, UBC13 polyUb, SENP8 block-1, SENP6 inh)
O=C(Nc1ccc(Cl)cn1)c1cccc(F)c1	SENP7 block 89, SENP8 block-1 73, SENP6 inh 91 | SENP8 conf 83 | SENP6 conf 85 | SENP7 conf 97 | Casp3 SENP sel 92 | SENP luc ctr 81
Cc1ccc(-c2csc(N/N=C/c3ccco3)n2)cc1	none
Fc1ccc(/C=N/Nc2nccnc2Cl)cc1	SENP7 block 94, SENP8 block-1 86, SENP6 inh 93 | SENP8 conf 93 | SENP6 conf 93 | SENP7 conf 100 | Casp3 SENP sel 96 | SENP luc ctr 92
O=C(Nc1cccc(C(=O)O)c1)/C(=C\c1cccc([N+](=O)[O-])c1)NC(=O)c1ccc(Br)cc1	none (no result: SENP7 block, Apaf1 inhib, UBC13 polyUb, SENP8 block-1, SENP6 inh)
O=C(Nc1ccc(Cl)cc1)c1ccc2sc([C@@H]3O[C@H](CO)[C@@H](O)[C@H]3O)nc2c1	none (no result: SENP7 block, Apaf1 inhib, UBC13 polyUb, SENP8 block-1, SENP6 inh)
Oc1ccc(/C=N/Nc2nccnc2Cl)cc1	SENP7 block 99, SENP8 block-1 98, SENP6 inh 97 | SENP8 conf 98 | SENP6 conf 99 | SENP7 conf 102 | Casp3 SENP sel 98 | SENP luc ctr 98
Cc1nn(C(=O)c2ccc3c(c2)OCO3)c(N)c1-c1ccccc1	SENP7 block 65, SENP8 block-1 59, SENP6 inh 83 | SENP8 conf inactive | SENP6 conf 78 | SENP7 conf 96 | Casp3 SENP sel 68 | SENP luc ctr inactive
COc1cccc(/C=C/c2ccc3cccc(O)c3n2)c1	SENP7 block 92, SENP8 block-1 89, SENP6 inh 93 | SENP8 conf 92 | SENP6 conf 95 | SENP7 conf 102 | Casp3 SENP sel 90 | SENP luc ctr 66
O=C(NC1=NCCS1)c1ccc(Cl)c(Cl)c1	SENP7 block 60, SENP6 inh 70 | SENP8 conf inactive | SENP6 conf 63 | SENP7 conf inactive | Casp3 SENP sel 65 | SENP luc ctr inactive
O=C(NCc1cccnc1)c1ccc2sc([C@H]3C[C@H](O)[C@@H](CO)O3)nc2c1	none (no result: SENP7 block, Apaf1 inhib, UBC13 polyUb, SENP8 block-1, SENP6 inh)
Cc1ccc([C@@H]2C[C@H]3[C@@H](CN2S(=O)(=O)c2ccc(Cl)cc2)C(=O)C[C@@H](c2ccc(C)cc2)N3S(=O)(=O)c2ccc(Cl)cc2)cc1	none (no result: SENP7 block, Apaf1 inhib, UBC13 polyUb, SENP8 block-1, SENP6 inh)
COc1ccc(/C=N/Nc2ccc(C(=O)O)cc2)cc1Br	SENP7 block 100, SENP8 block-1 97, SENP6 inh 95 | SENP8 conf 99 | SENP6 conf 100 | SENP7 conf 102 | Casp3 SENP sel 98 | SENP luc ctr 98
COc1ccc(C=C2C(=O)OC(C)(C)OC2=O)cc1OC	none
CCOc1ccc(/C=C/C(=O)CCC(=O)O)cc1	SENP7 block 63, SENP6 inh 70 | SENP8 conf 66 | SENP6 conf 53 | SENP7 conf 84 | Casp3 SENP sel inactive | SENP luc ctr 72
Cc1ccc(NC2=CC(=O)CC(c3ccc(Cl)cc3)C2)cc1 (stereo not given)	none
O=c1sc2ccccc2c(N2CCOCC2)c1[N+](=O)[O-]	SENP6 inh 57 | SENP8 conf inactive | SENP6 conf inactive | SENP7 conf 50 | Casp3 SENP sel 70 | SENP luc ctr 55
